From ChEMBL document CHEMBL5532683, “Design, Synthesis, and Bioevaluation of Transcriptional Enhanced Assocciated Domain (TEAD) PROTAC Degraders” (ACS Med Chem Lett, 2024)
Values belong to the compound of their own block, whether it stands above or below them. Active and inactive are the calls of the source. The calls are words filed in the database; no cut-off is given here.

What was measured:
NCI-H226 [1] = assay: Antiproliferative activity against human NCI-H226 cells incubated for 120 hrs by Celltiter-glo luminescent assay; format: functional, cell-based; details: NCI-H226, 120 h
In short: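 5-day exposure of NF2-deficient NCI-H226 cells to compounds at a range of concentrations; IC50 taken as mean ± SEM of four independent replicates.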

NCI-H2452 = assay: Antiproliferative activity against human NCI-H2452 cells incubated for 120 hrs by Celltiter-glo luminescent assay; format: functional, cell-based; details: NCI-H2452, 120 h
In short: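 NCI-H2452 cells (wild-type NF2) exposed to compound over a concentration range; IC50 estimated from the dose-response.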

[2] = target: T1, Protein cereblon-TEAD (Homo sapiens) (UniProt P28347+Q96SW2+Q15561+Q15562+Q99594); assay: Protac activity at CRBN/TEAD in human NCI-H226 cells at 1 uM preincubated with thalidomide for 1 hr followed by compound addition and measured after 8 hrs by Western blot analysis; format: cell-based
In short: (§1)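 Rescue design: NCI-H226 cells pretreated 1 h with BafA1, MG132, thalidomide or VT107, then cotreated 8 h with compound. Protein levels measured by Western blot.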

NCI-H226 [3] = assay: Downregulation of NPPB gene expression in human NCI-H226 cells incubated for 8 hrs by RT-qPCR analysis; format: functional, cell-based; details: dose 0.5-1 µM
In short: (§2)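 NCI-H226 cells exposed to 0.5 or 1 μM compound for 8 h. Transcript levels measured by qPCR. Mean ± SEM of three independent replicates.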

NCI-H226 [4] = assay: Downregulation of CYR61 gene expression in human NCI-H226 cells incubated for 8 hrs by RT-qPCR analysis; format: functional, cell-based; details: dose 0.5-1 µM; in short: as §2
NCI-H226 [5] = assay: Downregulation of IGFBP3 gene expression in human NCI-H226 cells incubated for 8 hrs by RT-qPCR analysis; format: functional, cell-based; details: dose 0.5-1 µM; in short: as §2
[6] = target: Protein cereblon/Programmed cell death protein 2 (Homo sapiens) (UniProt Q96SW2+Q16342); assay: Protac activity at CRBN/PDCD2 in human NCI-H226 cells at 0.01 to 10 uM incubated for 24 hrs by Western blot analysis; format: cell-based; details: dose 0.01-10 µM
In short: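 PDCD2 degradation in NCI-H226 cells after 24 h with compound at 0.01, 0.1, 1 and 10 μM, assessed by Western blot.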

[7] = target: Protein cereblon/Transcriptional enhancer factor TEF-1 (Homo sapiens) (UniProt P28347+Q96SW2); assay: Protac activity at CRBN (unknown origin) /Flag-tagged TEAD1 (unknown origin) transfected in HEK293T cells at 9.75 to 1000 nM pretreated with cycloheximide for 2 hrs followed by compound addition and measured after 24 hrs by Western blot analysis; format: cell-based; details: dose 9.75-1000 nM
In short: (§3)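 293T cells transfected separately with Flag-TEAD1, -2, -3 or -4. Pretreated 2 h with 200 μg/mL cycloheximide, then 24 h with compound at a series of concentrations. Isoform detected by anti-Flag Western blot and quantified. DC50 or maximal degradation derived. Mean ± SEM of three independent replicates.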

[8] = target: T1, Protein cereblon-TEAD (Homo sapiens); assay: Protac activity at CRBN/TEAD in human NCI-H226 cells at 1 uM incubated for 10 to 24 hrs by Western blot analysis; format: cell-based; details: time 10-24 hrs
In short: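 Time course in NCI-H226 cells: 1 μM compound for 1 to 24 h, pan-TEAD Western blot quantified. Mean ± SEM of three independent replicates.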

NCI-H226 [9] = assay: Downregulation of AMOTL2 gene expression in human NCI-H226 cells incubated for 8 hrs by RT-qPCR analysis; format: functional, cell-based; details: dose 0.5-1 µM; in short: as §2
NCI-H226 [10] = assay: Upregulation of FBXO32 gene expression in human NCI-H226 cells incubated for 8 hrs by RT-qPCR analysis; format: functional, cell-based; details: dose 0.5-1 µM; in short: as §2
[11] = target: T1, Protein cereblon-TEAD (Homo sapiens); assay: Protac activity at CRBN/TEAD in human NCI-H226 cells at 1 uM preincubated with MG132 for 1 hr followed by compound addition and measured after 8 hrs by Western blot analysis; format: cell-based; in short: as §1
[12] = target: T1, Protein cereblon-TEAD (Homo sapiens); assay: Protac activity at CRBN/TEAD in human NCI-H226 cells at 1 uM preincubated with BafA1 for 1 hr followed by compound addition and measured after 8 hrs by Western blot analysis; format: cell-based; in short: as §1
[13] = target: T1, Protein cereblon-TEAD (Homo sapiens); assay: Protac activity at CRBN/TEAD in human NCI-H226 cells at 0.1 uM incubated for 24 hrs by Western blot analysis; format: cell-based
In short: (§4)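 NCI-H226 cells exposed 24 h to 0.1, 1 or 10 μM compound. TEAD detected with pan-TEAD antibody by Western blot and quantified as percent degradation. Mean ± SEM of three independent replicates.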

Protein cereblon-TEAD = assay: Protac activity at CRBN/TEAD in human NCI-H226 cells incubated for 24 hrs by Western blot analysis; format: cell-based
In short: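 NCI-H226 cells exposed 24 h to compound across a broad concentration range. Pan-TEAD Western blot quantified; DC50 (half-maximal degradation concentration) derived. Mean ± SEM of three independent replicates.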

[14] = target: T1, Protein cereblon-TEAD (Homo sapiens); assay: Protac activity at CRBN/TEAD in human NCI-H226 cells at 1 uM preincubated with VT107 for 1 hr followed by compound addition and measured after 8 hrs by Western blot analysis; format: cell-based; in short: as §1
[15] = target: Protein cereblon/Transcriptional enhancer factor TEF-4 (Homo sapiens, UniProt Q96SW2+Q15562); assay: Protac activity at CRBN (unknown origin) /Flag-tagged TEAD2 (unknown origin) transfected in HEK293T cells pretreated with cycloheximide for 2 hrs followed by compound addition and measured after 24 hrs by Western blot analysis; format: cell-based; in short: as §3
[16] = target: T1, Protein cereblon-TEAD (Homo sapiens); assay: Protac activity at CRBN/TEAD in human NCI-H226 cells at 1 to 10 uM incubated for 24 hrs by Western blot analysis; format: cell-based; details: dose 1-10 µM; in short: as §4
[17] = target: Protein cereblon/Transcriptional enhancer factor TEF-3 (Homo sapiens) (UniProt Q96SW2+Q15561); assay: Protac activity at CRBN (unknown origin) /Flag-tagged TEAD4 (unknown origin) transfected in HEK293T cells at 9.75 to 1000 nM pretreated with cycloheximide for 2 hrs followed by compound addition and measured after 24 hrs by Western blot analysis; format: cell-based; details: dose 9.75-1000 nM; in short: as §3
NCI-H226 [18] = assay: Downregulation of CTGF gene expression in human NCI-H226 cells incubated for 8 hrs by RT-qPCR analysis; format: functional, cell-based; details: dose 0.5-1 µM; in short: as §2
[19] = target: Protein cereblon/Transcriptional enhancer factor TEF-5 (Homo sapiens) (UniProt Q96SW2+Q99594); assay: Protac activity at CRBN (unknown origin) /Flag-tagged TEAD3 (unknown origin) transfected in HEK293T cells at 9.75 to 1000 nM pretreated with cycloheximide for 2 hrs followed by compound addition and measured after 24 hrs by Western blot analysis; format: cell-based; details: dose 9.75-1000 nM; in short: as §3
Sequence of Protein cereblon/Transcriptional enhancer factor TEF-5 (Homo sapiens) (Q96SW2 whole entry, looked up): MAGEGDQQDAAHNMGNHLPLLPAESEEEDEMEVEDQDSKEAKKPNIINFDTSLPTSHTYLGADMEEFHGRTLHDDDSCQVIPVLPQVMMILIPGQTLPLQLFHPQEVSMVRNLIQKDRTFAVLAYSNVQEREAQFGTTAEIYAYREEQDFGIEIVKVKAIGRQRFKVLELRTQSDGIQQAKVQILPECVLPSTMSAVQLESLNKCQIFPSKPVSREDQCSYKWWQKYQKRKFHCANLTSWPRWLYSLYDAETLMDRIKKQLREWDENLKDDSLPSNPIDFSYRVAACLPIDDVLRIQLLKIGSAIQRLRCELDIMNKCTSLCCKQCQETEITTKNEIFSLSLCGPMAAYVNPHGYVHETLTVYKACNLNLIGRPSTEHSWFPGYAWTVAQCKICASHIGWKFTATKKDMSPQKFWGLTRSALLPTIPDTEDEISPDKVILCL
Sequence of Protein cereblon/Transcriptional enhancer factor TEF-5 (Homo sapiens) (Q99594 whole entry, looked up): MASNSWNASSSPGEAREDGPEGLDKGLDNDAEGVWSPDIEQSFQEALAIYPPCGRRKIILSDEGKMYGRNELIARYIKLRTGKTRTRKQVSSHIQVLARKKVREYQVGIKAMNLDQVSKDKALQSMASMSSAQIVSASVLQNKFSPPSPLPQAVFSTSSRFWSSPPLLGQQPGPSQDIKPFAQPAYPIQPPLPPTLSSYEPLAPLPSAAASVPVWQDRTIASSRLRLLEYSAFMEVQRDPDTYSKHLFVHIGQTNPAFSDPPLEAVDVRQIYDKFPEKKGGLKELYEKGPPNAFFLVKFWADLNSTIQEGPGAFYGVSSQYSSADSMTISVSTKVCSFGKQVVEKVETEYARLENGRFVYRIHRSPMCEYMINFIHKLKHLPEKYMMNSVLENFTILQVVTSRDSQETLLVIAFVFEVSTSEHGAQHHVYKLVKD

T1 sequence (Q15562 whole entry partner): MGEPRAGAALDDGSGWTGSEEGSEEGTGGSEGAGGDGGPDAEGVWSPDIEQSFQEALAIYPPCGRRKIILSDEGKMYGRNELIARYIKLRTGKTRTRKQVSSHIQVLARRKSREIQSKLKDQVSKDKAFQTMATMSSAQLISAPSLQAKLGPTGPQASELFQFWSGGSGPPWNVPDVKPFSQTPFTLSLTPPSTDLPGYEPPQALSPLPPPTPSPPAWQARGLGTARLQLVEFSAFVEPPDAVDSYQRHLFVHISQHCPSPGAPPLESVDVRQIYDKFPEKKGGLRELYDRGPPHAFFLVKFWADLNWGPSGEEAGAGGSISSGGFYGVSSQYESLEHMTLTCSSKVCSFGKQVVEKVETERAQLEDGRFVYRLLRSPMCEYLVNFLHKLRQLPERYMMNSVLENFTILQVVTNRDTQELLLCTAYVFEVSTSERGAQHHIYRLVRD
T1 sequence (Q96SW2 whole entry partner): as the sequence (Q96SW2 whole entry, looked up) above
T1 sequence (Q99594 2-435 partner limits assumed): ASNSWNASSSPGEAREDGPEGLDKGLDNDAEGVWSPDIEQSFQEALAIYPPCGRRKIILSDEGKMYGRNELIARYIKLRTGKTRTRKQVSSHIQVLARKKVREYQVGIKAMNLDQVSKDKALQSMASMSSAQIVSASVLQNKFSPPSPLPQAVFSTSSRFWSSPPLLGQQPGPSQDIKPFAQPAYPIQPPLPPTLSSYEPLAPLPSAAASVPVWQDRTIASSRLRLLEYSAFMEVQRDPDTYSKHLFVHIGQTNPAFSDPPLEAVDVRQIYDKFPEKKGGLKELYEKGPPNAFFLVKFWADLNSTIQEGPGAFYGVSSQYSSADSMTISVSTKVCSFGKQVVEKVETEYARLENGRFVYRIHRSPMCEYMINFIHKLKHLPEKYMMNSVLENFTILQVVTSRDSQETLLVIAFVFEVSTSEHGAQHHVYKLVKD
T1 sequence (P28347 whole entry): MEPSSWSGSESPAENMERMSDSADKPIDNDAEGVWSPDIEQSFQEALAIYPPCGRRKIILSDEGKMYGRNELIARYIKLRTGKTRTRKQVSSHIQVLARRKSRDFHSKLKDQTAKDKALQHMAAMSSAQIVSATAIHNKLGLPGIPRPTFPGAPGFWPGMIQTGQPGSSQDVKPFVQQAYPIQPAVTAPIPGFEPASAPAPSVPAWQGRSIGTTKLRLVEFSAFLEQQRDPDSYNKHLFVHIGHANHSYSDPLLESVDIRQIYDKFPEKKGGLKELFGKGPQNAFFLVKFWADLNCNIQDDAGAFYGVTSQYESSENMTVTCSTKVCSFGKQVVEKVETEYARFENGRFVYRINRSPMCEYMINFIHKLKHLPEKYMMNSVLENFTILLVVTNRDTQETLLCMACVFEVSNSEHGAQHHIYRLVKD
T1 sequence (Q15561 whole entry partner): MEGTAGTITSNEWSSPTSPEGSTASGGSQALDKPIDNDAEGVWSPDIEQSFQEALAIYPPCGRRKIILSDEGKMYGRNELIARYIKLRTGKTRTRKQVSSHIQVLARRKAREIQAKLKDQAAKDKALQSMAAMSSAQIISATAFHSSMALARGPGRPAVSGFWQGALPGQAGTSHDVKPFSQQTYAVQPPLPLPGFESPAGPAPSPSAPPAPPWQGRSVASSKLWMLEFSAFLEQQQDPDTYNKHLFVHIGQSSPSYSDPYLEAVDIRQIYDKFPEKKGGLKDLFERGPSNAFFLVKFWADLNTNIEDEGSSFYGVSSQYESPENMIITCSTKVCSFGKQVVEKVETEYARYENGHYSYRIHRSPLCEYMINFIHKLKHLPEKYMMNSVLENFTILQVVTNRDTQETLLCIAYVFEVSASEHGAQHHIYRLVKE
Sequence of Protein cereblon/Programmed cell death protein 2 (Homo sapiens) (Q16342 whole entry, looked up): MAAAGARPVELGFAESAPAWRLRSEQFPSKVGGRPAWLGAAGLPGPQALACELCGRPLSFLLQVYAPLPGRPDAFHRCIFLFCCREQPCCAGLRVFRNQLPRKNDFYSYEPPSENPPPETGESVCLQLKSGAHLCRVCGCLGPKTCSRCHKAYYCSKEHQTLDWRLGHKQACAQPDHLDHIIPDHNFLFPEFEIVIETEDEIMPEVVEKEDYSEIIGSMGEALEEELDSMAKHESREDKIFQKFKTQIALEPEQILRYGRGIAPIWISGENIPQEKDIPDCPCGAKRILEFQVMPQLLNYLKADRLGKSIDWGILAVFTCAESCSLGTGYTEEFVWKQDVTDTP
Sequence of Protein cereblon/Programmed cell death protein 2 (Homo sapiens) (Q96SW2 whole entry, looked up): as the sequence (Q96SW2 whole entry, looked up) above
Sequence of Protein cereblon/Transcriptional enhancer factor TEF-1 (Homo sapiens) (P28347 whole entry, looked up, canonical isoform): as the sequence (P28347 whole entry) above
Sequence of Protein cereblon/Transcriptional enhancer factor TEF-1 (Homo sapiens) (Q96SW2 whole entry, looked up, canonical isoform): as the sequence (Q96SW2 whole entry, looked up) above
Sequence of Protein cereblon/Transcriptional enhancer factor TEF-3 (Homo sapiens) (Q15561 whole entry, looked up): as the sequence (Q15561 whole entry partner) above
Sequence of Protein cereblon/Transcriptional enhancer factor TEF-3 (Homo sapiens) (Q96SW2 whole entry, looked up): as the sequence (Q96SW2 whole entry, looked up) above
Sequence of Protein cereblon/Transcriptional enhancer factor TEF-4 (Q96SW2 whole entry): as the sequence (Q96SW2 whole entry, looked up) above
Sequence of Protein cereblon/Transcriptional enhancer factor TEF-4 (Q15562 whole entry): as the sequence (Q15562 whole entry partner) above

IC50 (NCI-H226 [1]): 2.65 µM
SMILES: C[C@H](NC(=O)c1ccc2c(-c3ccc(C(F)(F)F)cc3)cccc2c1)c1cccc(NCCCCCCCNc2cccc3c2C(=O)N(C2CCC(=O)NC2=O)C3=O)n1 (some centres undefined)

IC50 (NCI-H226 [1]): 1.18 µM
SMILES: C[C@H](NC(=O)c1ccc2c(-c3ccc(C(F)(F)F)cc3)cccc2c1)c1cccc(NCCCCNc2cccc3c2C(=O)N(C2CCC(=O)NC2=O)C3=O)n1 (some centres undefined)

IC50 (NCI-H226 [1]): 0.81 µM
SMILES: C[C@H](NC(=O)c1ccc2c(-c3ccc(C(F)(F)F)cc3)cccc2c1)c1cccc(NCCCCCNc2cccc3c2C(=O)N(C2CCC(=O)NC2=O)C3=O)n1 (some centres undefined)

IC50 (NCI-H226 [1]): 5.11 µM
SMILES: C[C@H](NC(=O)c1ccc2c(-c3ccc(C(F)(F)F)cc3)cccc2c1)c1cccc(NCCCCCCCCNc2cccc3c2C(=O)N(C2CCC(=O)NC2=O)C3=O)n1 (some centres undefined)

IC50 (NCI-H226 [1]): 0.94 µM
SMILES: C[C@H](NC(=O)c1ccc2c(-c3ccc(C(F)(F)F)cc3)cccc2c1)c1cccc(NCCCNc2cccc3c2C(=O)N(C2CCC(=O)NC2=O)C3=O)n1 (some centres undefined)

IC50 (NCI-H226 [1]): 1.15 µM
SMILES: C[C@H](NC(=O)c1ccc2c(-c3ccc(C(F)(F)F)cc3)cccc2c1)c1cccc(NCCCCCCNc2cccc3c2C(=O)N(C2CCC(=O)NC2=O)C3=O)n1 (some centres undefined)

IC50 (NCI-H226 [1]): 1.51 µM
SMILES: C[C@H](NC(=O)c1ccc2c(-c3ccc(C(F)(F)F)cc3)cccc2c1)c1cccc(NCCNc2cccc3c2C(=O)N(C2CCC(=O)NC2=O)C3=O)n1 (some centres undefined)

Further lines, the compound ahead of its results:

SMILES: C[C@H](NC(=O)c1ccc2c(-c3ccc(C(F)(F)F)cc3)cccc2c1)c1cccc(NCCOCCOCCNc2ccc3c(c2)C(=O)N(C2CCC(=O)NC2=O)C3=O)n1 (some centres undefined)
IC50 (NCI-H2452): > 10 µM | Activity [2]: inactive | Activity (NCI-H226 [3]): Active | Activity (NCI-H226 [4]): Active | Activity (NCI-H226 [5]): Active | Activity [6]: inactive | Emax [7]: 40% | Activity [8]: Active | Activity (NCI-H226 [9]): Active | IC50 (NCI-H226 [1]): 0.21 µM | Activity (NCI-H226 [10]): Active | Activity [11]: inactive | Activity [12]: Active | Activity [13]: 42.4% | DC50 (Protein cereblon-TEAD): 0.0327 µM | Activity [14]: inactive | DC50 [15]: 0.0541 µM | Activity [16]: Active | Activity [17]: inactive | Activity (NCI-H226 [18]): Active | Activity [19]: inactive

SMILES: C[C@H](NC(=O)c1ccc2c(-c3ccc(C(F)(F)F)cc3)cccc2c1)c1cccc(NCCOCCOCCOCCNc2ccc3c(c2)C(=O)N(C2CCC(=O)NC2=O)C3=O)n1 (some centres undefined)
IC50 (NCI-H226 [1]): 0.23 µM | Activity [16]: Active

SMILES: C[C@H](NC(=O)c1ccc2c(-c3ccc(C(F)(F)F)cc3)cccc2c1)c1cccc(NCCOCCOCCNc2cccc3c2C(=O)N(C2CCC(=O)NC2=O)C3=O)n1 (some centres undefined)
IC50 (NCI-H226 [1]): 0.29 µM | Activity [16]: Active

SMILES: C[C@H](NC(=O)c1ccc2c(-c3ccc(C(F)(F)F)cc3)cccc2c1)c1cccc(NCCOCCNc2ccc3c(c2)C(=O)N(C2CCC(=O)NC2=O)C3=O)n1 (some centres undefined)
IC50 (NCI-H226 [1]): 0.35 µM

SMILES: C[C@H](NC(=O)c1ccc2c(-c3ccc(C(F)(F)F)cc3)cccc2c1)c1cccc(NCCOCCOCCOCCNc2cccc3c2C(=O)N(C2CCC(=O)NC2=O)C3=O)n1 (some centres undefined)
IC50 (NCI-H226 [1]): 0.26 µM | Activity [13]: 45.1% | DC50 (Protein cereblon-TEAD): 0.0397 µM | Activity [16]: Active

SMILES: C[C@H](NC(=O)c1ccc2c(-c3ccc(C(F)(F)F)cc3)cccc2c1)c1cccc(N)n1
IC50 (NCI-H226 [1]): 0.03 µM

SMILES: C[C@H](NC(=O)c1ccc2c(-c3ccc(C(F)(F)F)cc3)cccc2c1)c1cccc(NCCOCCNc2cccc3c2C(=O)N(C2CCC(=O)NC2=O)C3=O)n1 (some centres undefined)
IC50 (NCI-H226 [1]): 0.34 µM
